Experiments:
[1] = test system: APAP-induced acute liver injury; assay: APAP-induced acute liver injury in mice; format: in vivo, C57BL/6 male mice
[2] = MTT cytotoxicity assay, LO2; format: cell-based, human; details: human, LO2 cells
Keap1–Nrf2 interaction [3] = molecular target: T1, Keap1–Nrf2 interaction (Homo sapiens, UniProt Q14145); assay: Fluorescence polarization; details: read-out: Keap1–Nrf2 binding inhibition IC50; FP assay
Keap1 and Nrf2 binding = Keap1 and Nrf2 binding (Homo sapiens, UniProt Q14145); assay: Competitive assay; details: competitive inhibitor, double-reciprocal plot
Keap1 and Nrf2 binding, sequence (Q14145 whole entry): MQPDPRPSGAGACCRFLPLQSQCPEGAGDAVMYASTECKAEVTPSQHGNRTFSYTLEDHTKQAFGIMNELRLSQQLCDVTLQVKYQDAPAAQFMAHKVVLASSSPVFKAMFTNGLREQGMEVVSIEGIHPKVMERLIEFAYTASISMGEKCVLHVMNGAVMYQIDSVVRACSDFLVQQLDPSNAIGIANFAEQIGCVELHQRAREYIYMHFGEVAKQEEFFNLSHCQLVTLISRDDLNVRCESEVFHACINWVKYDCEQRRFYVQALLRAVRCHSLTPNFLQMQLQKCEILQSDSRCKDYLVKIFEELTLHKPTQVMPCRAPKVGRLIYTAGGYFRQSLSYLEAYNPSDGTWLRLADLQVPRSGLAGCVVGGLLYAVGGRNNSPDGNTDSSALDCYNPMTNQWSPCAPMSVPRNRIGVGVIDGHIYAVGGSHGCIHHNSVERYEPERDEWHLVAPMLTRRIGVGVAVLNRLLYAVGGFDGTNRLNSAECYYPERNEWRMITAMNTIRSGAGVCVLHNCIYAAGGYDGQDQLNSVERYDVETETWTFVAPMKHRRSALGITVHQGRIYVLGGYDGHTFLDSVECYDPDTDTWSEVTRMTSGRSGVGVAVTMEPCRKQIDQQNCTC
Summary of the method: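 Fluorescence polarisation kit assay. Diluted Keap1 ([…]) was combined with Nrf2 peptide (1 μM stock), BSA and test compound in kit buffer. The mix was incubated 0.5 h at ambient temperature and read at excitation 485 nm, emission 535 nm. For the competitive format, wells held […] Nrf2 with test compound at several concentrations.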

Keap1 [4] = molecular target: T2, Keap1 (Homo sapiens, UniProt Q14145); assay: Isothermal titration calorimetry with recombinant Keap1; format: binding
T2 sequence (Q14145 whole entry): as above
Summary of the method: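 Human His6-Keap1 was expressed in E. coli BL21(DE3) (1 mM IPTG, 37 °C, 4 h) and purified on a His column. Protein and test compound were dialysed into 20 mM Bis-Tris, 150 mM NaCl, 2 mM DTT. Compound (200 μM) was titrated into protein (20 μM) in 19 × 2 μL injections, 150 s apart, at 25 °C and 750 rpm. Control titrations were included; data were fitted with a composite model.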

Nrf2 [5] = molecular target: T3, Nrf2 (Homo sapiens, UniProt Q16236); assay: Isothermal titration calorimetry with recombinant Nrf2; format: binding; details: 200 μM of 1 titrated into Nrf2 (20 μM)
T3 sequence (Q16236 1-605): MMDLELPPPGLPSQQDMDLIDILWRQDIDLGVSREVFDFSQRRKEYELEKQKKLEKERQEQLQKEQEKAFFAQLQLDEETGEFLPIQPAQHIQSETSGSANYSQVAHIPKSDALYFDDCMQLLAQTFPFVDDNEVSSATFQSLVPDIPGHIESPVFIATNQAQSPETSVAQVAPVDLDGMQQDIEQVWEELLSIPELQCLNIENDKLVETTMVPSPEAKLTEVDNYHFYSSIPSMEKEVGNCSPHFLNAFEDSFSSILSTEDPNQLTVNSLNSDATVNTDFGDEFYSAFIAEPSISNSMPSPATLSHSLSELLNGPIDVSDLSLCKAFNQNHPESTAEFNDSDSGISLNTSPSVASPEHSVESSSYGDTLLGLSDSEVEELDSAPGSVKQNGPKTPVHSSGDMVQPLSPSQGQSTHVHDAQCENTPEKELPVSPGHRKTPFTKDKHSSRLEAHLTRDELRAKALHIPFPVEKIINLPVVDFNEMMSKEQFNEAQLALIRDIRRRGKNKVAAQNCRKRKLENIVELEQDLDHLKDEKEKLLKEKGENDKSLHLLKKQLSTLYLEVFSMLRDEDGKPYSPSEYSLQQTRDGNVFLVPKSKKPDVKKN

Keap1 [6] = molecular target: T2, Keap1; assay: Cellular thermal shift assay; format: cell-based; details: 1 at 5.0 μM, LO2 cell lysates
Summary of the method: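 LO2 lysate from 2 × 10^6 cells was diluted in PBS and split into equal aliquots. Aliquots were treated with test compound (5.0 μM) or DMSO for 30 min at room temperature, then heated individually across a temperature series. They were centrifuged, and supernatants were run on SDS-PAGE and immunoblotted for Keap1.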

Nrf2 [7] = molecular target: T3, Nrf2; assay: Cellular thermal shift assay; format: cell-based; details: 1 at 5.0 μM, LO2 cell lysates
[8] = Stability by UV-Vis and 1H NMR over 7 days; format: physicochemical; details: 4:1 acetonitrile/aqueous medium, seven days
LO2 cells [9] = assay: Cellular uptake in LO2 cells by ICP-MS; format: in vitro ADME, human; details: 5 μM
Summary of the method: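 LO2 cells were incubated with test compound at 5 μM for varying times. Iridium was then quantified by ICP-MS in whole cells and in separated nuclear and cytoplasmic fractions. Three independent experiments were run, shown as mean ± standard deviation; one-way ANOVA with Tukey's test.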

Keap1–Nrf2 interaction [10] = molecular target: T1, Keap1–Nrf2 interaction; assay: Co-immunoprecipitation of Keap1 and Nrf2 in LO2 cells; format: cell-based; details: 5.0 μM, 8 h
Nrf2 [11] = assay: Nrf2 nuclear translocation in LO2 cells; format: cell-based, human; details: after 1 h
LO2 cells [12] = assay: ROS detection; format: cell-based, human; details: 5 μM, 8 h
Summary of the method: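 LO2 cells were treated with H2O2 (800 μM, 3 h) and test compound (5 μM, 8 h). Cells were labelled with 5 μM H2DCF-DA in serum-free DMEM at 37 °C for 30 min, washed, and imaged by confocal microscopy at excitation 488 nm, emission 525 nm.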

proteasome = assay: Proteasome activity fluorometric assay kit; format: cell-based, human; details: 5 μM, 8 h
Summary of the method: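 LO2 cells were treated 8 h with test compound (5 μM). Proteasome activity was then measured with a commercial fluorometric kit, with MG132 as positive control.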

LO2 cells [13] = assay: Mitochondrial membrane potential by rhodamine 123 staining in LO2 cells; format: cell-based, human; details: 5 μM, 8 h
Summary of the method: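 LO2 cells were attached overnight, then treated 8 h with test compound (5 μM). CCCP (10 μM, 1 h) was the positive control. Cells were stained with rhodamine 123 (5 μg/mL, 30 min) for fluorescence microscopy. For quantitation, washed cells at 1.0 × 10^5 cells/mL were stained at 37 °C in the dark for 30 min and read by spectrofluorometer at excitation 505 nm, emission 534 nm.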

HO-1 and NQO1 = HO-1 and NQO1 levels in LO2 cells by Western blotting; format: cell-based, human
LO2 cells [14] = assay: MTT cytotoxicity assay, LO2; format: cell-based, human; details: read-out: cytotoxicity IC50; LO2, MTT, 48 h
LO2 cells [15] = assay: Cytoprotection against APAP-induced cytotoxicity in LO2 cells; format: cell-based, human
[16] = Pharmacokinetic profile in mouse plasma by ICP-MS; format: in vivo; details: mice
Summary of the method: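 After an overnight fast, C57BL/6J mice received test compound at 5.0 mg kg−1 i.p. Blood was collected into EDTA-2Na at 0, 0.5, 1, 2, 6, 12, 24 and 48 h. Plasma iridium was quantified by ICP-MS, n = 4, shown as mean ± SD.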

mice = assay: Toxicity evaluation and organ distribution in mice; format: in vivo
Summary of the method: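 Mice received test compound at 2.5 or 5.0 mg kg−1 i.p.; body and organ weights were recorded after 6 h. Organ index = organ wet weight/body weight × 100%; the figure legend reports indexes at 12 h, n = 5. About 100 mg tissue was ground in liquid nitrogen, nitric-acid digested, and analysed for iridium by ICP-MS. Organs were fixed 24 h, sectioned at 4 μm, and H&E stained.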

[17] = 1 at 5.0 mg kg−1, 6 h after APAP challenge

T1 sequence (Q14145 whole entry): as the sequence (Q14145 whole entry) above

Compound: CC(=O)Nc1ccc(O)cc1 [APAP, Acetaminophen, reference compound]
- serum ALT, maximum level ([1]; 12 h after APAP challenge): 3334.98 U/L
- serum AST, maximum level ([1]; 12 h after APAP challenge): 2002.31 U/L
- serum ALT ([1]; 48 h after APAP challenge): 608.41 U/L
- serum AST ([1]; 48 h after APAP challenge): 488.20 U/L
- increase in serum ALT compared with the control group ([1]; APAP 400 mg kg−1): 188 fold
- increase in serum AST compared with the control group ([1]; APAP 400 mg kg−1): 216 fold
- percentage of necrotic liver areas ([1]; APAP 400 mg kg−1 i.p. alone (model group)): 21.01%

Compound: Clc1cc(-c2ccccc2)nc2ccccc12 [Ligand 7, 4-chloro-2-phenylquinoline]
- IC50 at 48 h [2]: > 100000 nM

Compound: Cc1ccc2ccc3ccc(C)nc3c2n1 [Ligand 8, 2,9-dimethyl-1,10-phenanthroline]
- IC50 at 48 h [2]: > 100000 nM

Compound: [Ir (clpq)2 (2,9-dmphen)](PF6) [Complex 1]
- IC50 (Keap1–Nrf2 interaction [3]): 1090 nM
- Ki (Keap1 and Nrf2 binding): 1030 nM
- -TΔS (ITC) (Keap1 [4]; Keap1): -1.64 kcal/mol
- stoichiometry N (ITC) (Keap1 [4]; Keap1): 0.962 ± 0.026
- ΔG (ITC) (Keap1 [4]; Keap1): -8.39 kcal/mol
- ΔH (ITC) (Keap1 [4]; Keap1): -6.75 kcal/mol
- Kd (Keap1 [4]; read-out: Kd (ITC), 200 μM of 1 titrated into Keap1 (20 μM), 25 °C): 710 ± 790 nM
- binding to Nrf2 by ITC (Nrf2 [5]): no binding was observed
- shift of Keap1 melting curve (Keap1 [6]): ca. 6 °C
- shift of Nrf2 melting curve (Nrf2 [7]): no significant shift
- stability [8]: good stability
- cellular permeability (iridium levels in nucleus and cytoplasm) (LO2 cells [9]): good cellular permeability
- Nrf2 co-precipitated with Keap1 (Keap1–Nrf2 interaction [10]): reduction of Nrf2 co-precipitated with Keap1
- Nrf2 accumulation in the nucleus (Nrf2 [11]): induced Nrf2 accumulation in the nucleus
- effect on ROS elevation (LO2 cells [12]): no significant effect
- effect on proteasomal inhibition (proteasome): no significant effect
- effect on mitochondrial dysfunction (LO2 cells [13]): no significant effect
- levels of HO-1 and NQO1 (HO-1 and NQO1; 6 h treatment): increased
- increase of HO-1 and NQO1 levels in Keap1 knockdown cells versus control cells (HO-1 and NQO1; Keap1 siRNA): less effective
- increase of HO-1 and NQO1 levels after Nrf2 knockdown (HO-1 and NQO1; Nrf2 siRNA): muted
- IC50 (LO2 cells [14]): 48000 nM
- cell viability of LO2 cells after treatment with APAP (LO2 cells [15]): dose-dependent restoration of cell viability
- reductions of AST levels ([1]; 1 (5 mg/kg), time intervals 6, 12, 24 and 48 h after APAP): 32.29–53.62%
- decrease of serum ALT [1, 17]: 23.5%
- decrease of serum AST [1, 17]: 25.2%
- percentage of necrotic liver areas ([1]; APAP 400 mg kg−1 + 1 at 2.5 mg kg−1 i.p. once daily for five days): 16.04%
- percentage of necrotic liver areas ([1]; APAP 400 mg kg−1 + 1 at 5.0 mg kg−1 i.p. once daily for five days): 8.99%
- Nrf2 levels in the nucleus (liver) in comparison to the APAP group ([1]; mice, APAP + 1): significantly increased
- protein expression of Keap1 (liver) ([1]; mice, APAP + 1): remained basal
- elimination half-life ([16]; 5 mg kg−1 i.p.): 12 h
- maximum mean peak area in plasma (Cmax) ([16]; 5.0 mg kg−1 i.p.): 13700 ng/mL
- Cmax ([16]; read-out: maximum mean peak area in plasma (Cmax), 5.0 mg kg−1 i.p.): 13.4 µM
- organ damage (organ morphology, organ index, H&E) (mice; 5.0 mg kg−1 i.p., 6, 12 and 24 h): did not cause organ damage
- concentration in various organs (ICP-MS) (mice; i.p., 6 h): mainly concentrated in the liver and kidney

From paper PMC8710994 (Redox Biology, 2021)
